According to ChEMBL document CHEMBL1759864, “Synthesis and proteasome inhibition of lithocholic acid derivatives” (Bioorg Med Chem Lett, 2011):
The source made the active and inactive calls. The rule behind the calls is not given here. Where a SMILES comes first, the peptide text is derived from it.

Tested on: not listed separately
Assay: Inhibition of chymotrypsin-like activity of 20S proteasome

inhibition	Structure (SMILES)	IC50 [µM]
–	C[C@H](CCC(=O)O)[C@H]1CC[C@H]2[C@@H]3CC[C@@H]4C[C@H](OC(=O)CCC(=O)O)CC[C@]4(C)[C@H]3CC[C@]12C	10.3
–	C[C@H](CCC(=O)O)[C@H]1CC[C@H]2[C@@H]3CC[C@@H]4C[C@H](OC(=O)c5ccccc5C(=O)O)CC[C@]4(C)[C@H]3CC[C@]12C	8.6
–	C[C@H](CCC(=O)O)[C@H]1CC[C@H]2[C@@H]3CC[C@@H]4C[C@H](OC(=O)CCCCC(=O)O)CC[C@]4(C)[C@H]3CC[C@]12C	3.5
–	C[C@H](CCC(=O)O)[C@H]1CC[C@H]2[C@@H]3CC[C@@H]4C[C@H](O)CC[C@]4(C)[C@H]3CC[C@]12C [LITHOCHOLIC ACID]	18.1
–	C[C@H](CCC(=O)O)[C@H]1CC[C@H]2[C@@H]3CC[C@@H]4C[C@H](OC(=O)COCC(=O)O)CC[C@]4(C)[C@H]3CC[C@]12C	6.9
–	CC(CC(=O)O[C@@H]1CC[C@@]2(C)[C@H](CC[C@@H]3[C@@H]2CC[C@]2(C)[C@@H]([C@H](C)CCC(=O)O)CC[C@@H]32)C1)C(=O)O (some centres not stated)	11.5
–	C[C@H](CCC(=O)O)[C@H]1CC[C@H]2[C@@H]3CC[C@@H]4C[C@H](OC(=O)Cc5ccc(CC(=O)O)cc5)CC[C@]4(C)[C@H]3CC[C@]12C	3.8
inactive	CCOC(=O)CC[C@@H](C)[C@H]1CC[C@H]2[C@@H]3CC[C@@H]4C[C@H](OC(=O)CCCCCC(=O)O)CC[C@]4(C)[C@H]3CC[C@]12C	–
–	C[C@H](CCC(=O)O)[C@H]1CC[C@H]2[C@@H]3CC[C@@H]4C[C@H](OC(=O)Cc5cccc(CC(=O)O)c5)CC[C@]4(C)[C@H]3CC[C@]12C	1.9
–	C[C@H](CCC(=O)O)[C@H]1CC[C@H]2[C@@H]3CC[C@@H]4C[C@H](OC(=O)CCCC(=O)O)CC[C@]4(C)[C@H]3CC[C@]12C	10.8
–	C[C@H](CCC(=O)O)[C@H]1CC[C@H]2[C@@H]3CC[C@@H]4C[C@H](OC(=O)[C@@H]5CCCC[C@H]5C(=O)O)CC[C@]4(C)[C@H]3CC[C@]12C	8.5
–	CC(C(=O)O)C(C)C(=O)O[C@@H]1CC[C@@]2(C)[C@H](CC[C@@H]3[C@@H]2CC[C@]2(C)[C@@H]([C@H](C)CCC(=O)O)CC[C@@H]32)C1 (some centres not stated)	5.8
inactive	CCOC(=O)CC[C@@H](C)[C@H]1CC[C@H]2[C@@H]3CC[C@@H]4C[C@H](O)CC[C@]4(C)[C@H]3CC[C@]12C	–
–	C[C@H](CCC(=O)O)[C@H]1CC[C@H]2[C@@H]3CC[C@@H]4C[C@H](OC(=O)CC5(CC(=O)O)CCCC5)CC[C@]4(C)[C@H]3CC[C@]12C	2.2
inactive	COC(=O)CC[C@@H](C)[C@H]1CC[C@H]2[C@@H]3CC[C@@H]4C[C@H](OC(=O)Cc5cccc(CC(=O)O)c5)CC[C@]4(C)[C@H]3CC[C@]12C	–
–	CSCC[C@@H](C=O)NC(=O)[C@H](CC(C)C)NC(=O)[C@H](CC(C)C)NC(C)=O (Ac-Leu-Leu-Met-aldehyde)	5.2
inactive	COC(=O)CC[C@@H](C)[C@H]1CC[C@H]2[C@@H]3CC[C@@H]4C[C@H](O)CC[C@]4(C)[C@H]3CC[C@]12C	–
inactive	C[C@H](CCC(=O)O)[C@H]1CC[C@H]2[C@@H]3CC[C@@H]4C[C@H](OC(=O)CCCCCC(=O)O)CC[C@]4(C)[C@H]3CC[C@]12C	–

Structure (SMILES)	inhibition	IC50 [µM]
COC(=O)CC[C@@H](C)[C@H]1CC[C@H]2[C@@H]3CC[C@@H]4C[C@H](OC(=O)CCCCCC(=O)O)CC[C@]4(C)[C@H]3CC[C@]12C	inactive	–

Tested on: not listed separately
Assay: Inhibition of trypsin-like activity of 20S proteasome

Structure (SMILES)	IC50 [µM]
C[C@H](CCC(=O)O)[C@H]1CC[C@H]2[C@@H]3CC[C@@H]4C[C@H](OC(=O)Cc5cccc(CC(=O)O)c5)CC[C@]4(C)[C@H]3CC[C@]12C	9.1

Tested on: HeLa
Assay: Inhibition of proteasome activity in human HeLa cells transfected with UbG76V-GFP assessed as accumulation of ubiquitinG76V-GFP at 7.5 uM after 24 hrs by fluorescence microscopy
In short: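 HeLa cells stably expressing Ub^G76V-GFP, grown in DMEM with 10% heat-inactivated FBS at 37 °C, humidified. Cells seeded at 10,000 per well and exposed to compound at 7.5 µM for 24 h. Proteasome block is read as intracellular Ub^G76V-GFP accumulation (green fluorescence), documented by fluorescence microscopy against untreated cells.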

Structure (SMILES)	inhibition
C[C@H](CCC(=O)O)[C@H]1CC[C@H]2[C@@H]3CC[C@@H]4C[C@H](OC(=O)CC5(CC(=O)O)CCCC5)CC[C@]4(C)[C@H]3CC[C@]12C	Active

Target: not listed separately
Assay: Inhibition of caspase-like activity of 20S proteasome

Structure (SMILES)	IC50 [µM]
C[C@H](CCC(=O)O)[C@H]1CC[C@H]2[C@@H]3CC[C@@H]4C[C@H](OC(=O)Cc5cccc(CC(=O)O)c5)CC[C@]4(C)[C@H]3CC[C@]12C	6.5
